Source: ChEMBL document CHEMBL1122501, “Potential antiatherosclerotic agents. 2. (Aralkylamino)- and (alkylamino) benzoic acid analogues of cetaben” (1983)
Values joined by “and” are separate entries in the source; they are usually repeats but may differ in a detail not shown here. Equal entries are not always repeated.

Key:
Rattus norvegicus [1] = experiment: In vivo sterol lowering activity dosed at 0.10 % of the diet; type: functional
Summary of the method: (§1)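 Male CFE or CD-1 Sprague-Dawley rats, 140-150 g; 8 per control group, 4 per test group. Compound mixed into ground chow (w/w) via MeOH-CHCl3 (1:3) solution, solvent evaporated; controls got solvent-treated chow. Fed ad libitum 5 days, food intake monitored, killed fed and bled. Serum sterols and triglycerides by adapted autoanalyzer methods; mean percent of control, Student's t test.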

Rattus norvegicus [2] = experiment: In vivo Sterol lowering activity at dose as 0.01 % of the diet.; type: functional; summary of the method: as §1
Rattus norvegicus [3] = experiment: In vivo triglyceride lowering activity, dosed at 0.01 % of the diet.; type: functional; summary of the method: as §1
Rattus norvegicus [4] = experiment: In vivo Sterol lowering activity at dose as 0.03 % of the diet; type: functional; summary of the method: as §1
Rattus norvegicus [5] = experiment: In vivo Triglyceride lowering activity at dose as 0.03 % of the diet.; type: functional; summary of the method: as §1
Rattus norvegicus [6] = experiment: In vivo triglyceride lowering activity dosed at 0.10 % of the diet; type: functional; summary of the method: as §1
Rattus norvegicus [7] = experiment: In vivo Sterol lowering activity at dose as 0.025 % of the diet; type: functional; summary of the method: as §1
Rattus norvegicus [8] = experiment: In vivo Sterol lowering activity at dose as 0.05 % of the diet; type: functional; summary of the method: as §1
Rattus norvegicus [9] = experiment: In vivo Triglyceride lowering activity at dose as 0.025 % of the diet; type: functional; summary of the method: as §1
Rattus norvegicus [10] = experiment: In vivo triglyceride lowering activity dosed at 0.05 % of the diet; type: functional; summary of the method: as §1
[11] = target: T1, Sterol O-acyltransferase 1 (Rattus norvegicus) (UniProt O70536); experiment: In vitro inhibitory activity against acyl coenzyme A:cholesterol acyltransferase (ACAT); set-up: concentration or dose not given beside the values; conditions: concentration not given here
T1 sequence (whole entry): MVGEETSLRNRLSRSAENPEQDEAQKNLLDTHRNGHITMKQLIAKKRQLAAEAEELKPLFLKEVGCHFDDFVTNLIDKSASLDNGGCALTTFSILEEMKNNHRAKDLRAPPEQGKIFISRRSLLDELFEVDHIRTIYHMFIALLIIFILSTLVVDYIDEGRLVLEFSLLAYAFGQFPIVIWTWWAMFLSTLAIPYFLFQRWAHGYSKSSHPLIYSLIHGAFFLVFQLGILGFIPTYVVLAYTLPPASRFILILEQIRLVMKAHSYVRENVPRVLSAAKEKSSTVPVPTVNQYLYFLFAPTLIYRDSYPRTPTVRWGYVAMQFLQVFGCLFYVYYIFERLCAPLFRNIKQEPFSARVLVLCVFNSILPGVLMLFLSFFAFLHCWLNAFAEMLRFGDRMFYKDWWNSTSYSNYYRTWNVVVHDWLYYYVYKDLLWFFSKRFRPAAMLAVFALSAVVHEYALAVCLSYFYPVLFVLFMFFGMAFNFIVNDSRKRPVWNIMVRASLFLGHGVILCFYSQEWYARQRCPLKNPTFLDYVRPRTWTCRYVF
Summary of the method: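 ACAT enzyme from rat adrenal homogenate in 0.2 M KH2PO4 buffer pH 7.4, 1000g 15 min 5 °C supernatant (microsomal fraction). Supernatant + BSA (50 mg/mL) + compound at final 5.2 μg/mL + buffer preincubated 10 min 37 °C; [14C]oleoyl-CoA (0.4 μCi) added, 30 min 37 °C. Lipids extracted, TLC; cholesteryl ester zone counted. Mean % inhibition vs no-compound control; Student's t test.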

Rattus norvegicus [12] = experiment: In vivo Sterol lowering activity at dose as 0.10 % of the diet.; type: functional; summary of the method: as §1
Rattus norvegicus [13] = experiment: In vivo triglyceride lowering activity, dosed at 0.10 % of the diet.; type: functional; summary of the method: as §1
Rattus norvegicus [14] = experiment: In vivo Sterol lowering activity at dose as 0.03 % of the diet.; type: functional; summary of the method: as §1
Rattus norvegicus [15] = experiment: In vivo triglyceride lowering activity, dosed at 0.03 % of the diet; type: functional; summary of the method: as §1
Rattus norvegicus [16] = experiment: In vivo Triglyceride lowering activity at dose as 0.01 % of the diet; type: functional; summary of the method: as §1

SMILES | inhibition [11] | serum sterol, percent of control (Rattus norvegicus [1]) | serum sterol, percent of control (Rattus norvegicus [2]) | Diet (Rattus norvegicus [3]) | Diet (Rattus norvegicus [4]) | Diet (Rattus norvegicus [5]) | serum triglycerides, percent of control (Rattus norvegicus [6]) | Diet (Rattus norvegicus [7]) | Diet (Rattus norvegicus [8]) | Diet (Rattus norvegicus [9]) | Diet (Rattus norvegicus [10]) | serum sterol, percent of control (Rattus norvegicus [12]) | Diet (Rattus norvegicus [13]) | serum sterol level, percent of control (Rattus norvegicus [14]) | serum triglycerides, percent of control (Rattus norvegicus [15]) | Diet (Rattus norvegicus [16])
O=C(O)c1ccc(NCc2ccc(Cl)cc2)cc1 |  | 71% | 89% | 98% | 80% | 72% | 52% |  |  |  |  |  |  |  |  | 
CCCCCCCCCCCCCCCCCCCNc1ccc(C(=O)O)cc1 |  | 100% |  |  |  |  | <46% | 90% | 96% | <52% | <46% |  |  |  |  | 
CCCCCCNc1ccc(C(=O)OCC)cc1 |  |  |  |  |  |  |  | 79% | 80% |  | 76% and 73% | 87% | 86% |  |  | 
C=CCCCCCCCC/C=C/CCCNc1ccc(C(=O)O)cc1 |  | <80% |  |  |  |  | 88% | <86% | <81% | <71% | 79% |  |  |  |  | 
CCCCCCCCCCCCCNc1ccc(C(=O)O)cc1 |  | <84% |  |  |  |  | <60% | 95% | <87% | <54% | <36% |  |  |  |  | 
Cc1ccc(CCC(=O)Nc2ccc(C(=O)O)cc2)cc1 | 0% |  | 94% | 75% | 83% | 97% |  |  |  |  |  | 91% | 70% |  |  | 
CCCCCCCCCCCCCCCNc1ccc(C(=O)OCC)cc1 |  | 86% |  |  |  |  | <62% | <91% | <84% | 88% | <76% |  |  |  |  | 
CCCCCCCCCCCCCCNc1ccc(C(=O)O)cc1 |  | 89% |  |  |  |  | <53% | 93% | 90% | <65% | <50% |  |  |  |  | 
O=C(O)c1ccc(N(CCCc2ccc(Cl)cc2)CCCc2ccc(Cl)cc2)cc1 | 33% |  | 98% | 126% |  | 91% |  |  |  |  |  | 98% | 85% | 84% |  | 
CCOC(=O)c1ccc(NCCCc2ccc(Cl)cc2)cc1C(=O)OCC | 54% |  | 95% | 93% |  | 91% |  |  |  |  |  | 96% | 80% | 99% |  | 
CCCCCCCC/C=C\CCCCCCCCNc1ccc(C(=O)OCC)cc1 |  | <96% |  |  |  |  | 77% | <95% | 99% | <68% | <57% |  |  |  |  | 
CCCCCCCCC/C=C/CCCNc1ccc(C(=O)OCC)cc1 | < 51% | <83% |  |  |  |  | 79% | <88% | <85% |  |  |  |  |  | 75% | 78%
O=C(O)c1ccc(NCCCCCCc2cccs2)cc1 | 31% | 76% | 90% |  | 83% |  | 57% |  |  |  |  |  |  |  | 63% | 58%
CCCCCCCCCC/C=C/CCCNc1ccc(C(=O)O)cc1 |  | <79% |  |  |  |  | 83% | <84% | <82% | 86% | <83% |  |  |  |  | 
CCCCCCCCCCCCCCCCCCNc1ccc(C(=O)O)cc1 |  | <82% |  |  |  |  | <60% | <86% | 94% | <70% | <71% |  |  |  |  | 
O=C([O-])c1ccc(NCc2ccc(Cl)cc2)cc1.[Na+] |  |  | 91% | 70% | 90% |  | 67% |  |  |  |  | 83% |  |  | 61% | 
CCCCCCCCCCCCNc1ccc(C(=O)O)cc1 |  | <89% |  |  |  |  | <32% | <86% | <80% |  |  |  |  |  | <40% | <51%
CCCCCCCC/C=C\CCCCCCCCNc1ccc(C(=O)O)cc1 |  | <75% |  |  |  |  | <63% | <88% | 85% | <72% | <58% |  |  |  |  | 
CCCCCCCCC/C=C/CCCNc1ccc(C(=O)O)cc1 |  | <79% |  |  |  |  | 75% | <86% | <83% | 85% | 97% |  |  |  |  | 
CCOC(=O)c1ccc(NC(=O)/C=C/c2ccc(Cl)cc2)cc1 | 51% |  | 98% | 104% |  | 110% |  |  |  |  |  | 107% | 80% | 107% |  | 

More lines, main results first:

inhibition [11] | SMILES | serum sterol, percent of control (Rattus norvegicus [1]) | serum sterol, percent of control (Rattus norvegicus [2]) | Diet (Rattus norvegicus [3]) | Diet (Rattus norvegicus [4]) | Diet (Rattus norvegicus [5]) | serum triglycerides, percent of control (Rattus norvegicus [6]) | Diet (Rattus norvegicus [7]) | Diet (Rattus norvegicus [8]) | Diet (Rattus norvegicus [9]) | Diet (Rattus norvegicus [10]) | serum sterol, percent of control (Rattus norvegicus [12]) | Diet (Rattus norvegicus [13]) | serum sterol level, percent of control (Rattus norvegicus [14]) | serum triglycerides, percent of control (Rattus norvegicus [15]) | Diet (Rattus norvegicus [16])
16% | O=C(O)c1ccc(NCCCc2ccc(F)cc2)cc1 |  | 83% | 94% | 82% | 90% | 61% |  |  |  |  | 82% |  |  |  | 
37% | CCOC(=O)c1ccc(NCCCc2ccccc2F)cc1 |  | 104% | 106% |  | 116% |  |  |  |  |  | 97% | 92% | 100% |  | 
42% | CCOC(=O)c1ccc(NC(=O)CCCCCc2ccc(Cl)cc2)cc1 |  | 93% | 96% |  | 95% |  |  |  |  |  | 99% | 104% | 101% |  | 
18% | O=C(O)c1ccc(NCCCc2ccc([N+](=O)[O-])cc2)cc1 |  | 98% | 78% |  | 75% |  |  |  |  |  | 96% | 83% | 91% |  | 
37% | CCOC(=O)c1ccc(NC(=O)CCCCC(=O)c2ccc(Cl)cc2)cc1 |  | 90% | 110% |  | 131% |  |  |  |  |  | 90% | 96% | 88% |  | 
19% | CCOC(=O)c1ccc(NCCCc2ccc([N+](=O)[O-])cc2)cc1 | 85% | 85% | 81% | 81% | 84% |  |  |  |  |  |  | 73% |  |  | 
9% | CCOC(=O)c1ccc(NCCCc2ccccc2[N+](=O)[O-])cc1 |  | 93% |  |  | 83% |  |  |  |  |  | 89% | 68% | 96% |  | 70%
56% | CCOC(=O)c1ccc(NCCCc2ccco2)cc1 |  | 96% | 90% |  | 96% |  |  |  |  |  | 101% | 83% | 94% |  | 
50% | CCOC(=O)c1ccc(NCCCc2cccc(Br)c2)cc1 |  | 84% | 74% | 84% |  |  |  |  |  |  | 94% | 63% |  | 60% | 
17% | O=C(OCC(O)CO)c1ccc(NCCCc2ccc(Cl)cc2)cc1 (stereo not given) | 81% | 97% | 78% | 88% | 63% | 57% |  |  |  |  |  |  |  |  | 
